Experimental data taken from ChEMBL document CHEMBL1139423, “Stress-driven discovery of metabolites from the phytopathogenic fungus Leptosphaeria maculans: structure and activity of leptomaculins A-E” (2008).
Activity calls are given as the source filed them. The rule behind the calls is not given here.

Assays:
Brassica juncea [1] = test: Stress inducing elicitor activity in Brassica juncea cv. Cutlass assessed as induction of phytoalexins production; assay type: functional, organism-based
Procedure, shortened: (§1)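 Test solutions applied to leaves of whole plants. Plants were grown in a growth chamber at 24 ± 2 °C on a 16 h light / 8 h dark cycle. Treated plants were incubated in a growth cabinet. Control leaves received MeOH/H2O (1:1). Elicitation was scored by HPLC-DAD of leaf extracts as phytoalexins absent from control plants. Assays were run in triplicate, at least twice.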

Brassica napus [2] = test: Stress inducing elicitor activity in Brassica napus cv. Wester assessed as induction of phytoalexins production; assay type: functional, organism-based; procedure, shortened: as §1
Brassica juncea [3] = test: Induction necrosis on leaves of Brassica juncea cv. Cutlass at 0.5 mM; assay type: functional, organism-based
Brassica napus [4] = test: Induction necrosis on leaves of Brassica napus cv. Wester at 0.5 mM; assay type: functional, organism-based
Brassica juncea [5] = test: Stress inducing elicitor activity in Brassica juncea cv. Cutlass; assay type: functional, organism-based; procedure, shortened: as §1
Brassica napus [6] = test: Stress inducing elicitor activity in Brassica napus cv. Wester; assay type: functional, organism-based; procedure, shortened: as §1
Brassica juncea [7] = test: Stress inducing elicitor activity in Brassica juncea cv. Cutlass assessed as induction of brassilexin production at 1 mM; assay type: functional, organism-based
Procedure, shortened: (§2)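 Test solutions applied to leaves of whole plants (B. juncea cv. Cutlass, B. napus cv. Westar) grown in a growth chamber at 24 ± 2 °C with 16 h light / 8 h dark; plants then incubated in a growth cabinet. Leaf extracts analysed by HPLC-DAD for phytoalexins and indolyl stress metabolites against controls treated with MeOH/H2O (1:1). Run in triplicate, at least twice.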

Brassica juncea [8] = test: Stress inducing elicitor activity in Brassica juncea cv. Cutlass assessed as induction of cyclobrassinin production at 1 mM; assay type: functional, organism-based; procedure, shortened: as §2
Brassica juncea [9] = test: Stress inducing elicitor activity in Brassica juncea cv. Cutlass assessed as induction of rutalexin production at 1 mM; assay type: functional, organism-based; procedure, shortened: as §2
Brassica juncea [10] = test: Stress inducing elicitor activity in Brassica juncea cv. Cutlass assessed as induction of spirobrassinin production at 1 mM; assay type: functional, organism-based; procedure, shortened: as §2
Brassica napus [11] = test: Stress inducing elicitor activity in Brassica napus cv. Wester assessed as induction of spirobrassinin production at 1 mM; assay type: functional, organism-based; procedure, shortened: as §2
Brassica juncea [12] = test: Stress inducing elicitor activity in Brassica juncea cv. Cutlass assessed as induction of brassilexin production at 0.5 mM; assay type: functional, organism-based; procedure, shortened: as §2
Brassica juncea [13] = test: Stress inducing elicitor activity in Brassica juncea cv. Cutlass assessed as induction of cyclobrassinin production at 0.5 mM; assay type: functional, organism-based; procedure, shortened: as §2
Brassica juncea [14] = test: Stress inducing elicitor activity in Brassica juncea cv. Cutlass assessed as induction of rutalexin production at 0.5 mM; assay type: functional, organism-based; procedure, shortened: as §2
Brassica juncea [15] = test: Stress inducing elicitor activity in Brassica juncea cv. Cutlass assessed as induction of spirobrassinin production at 0.5 mM; assay type: functional, organism-based; procedure, shortened: as §2
Brassica napus [16] = test: Stress inducing elicitor activity in Brassica napus cv. Wester assessed as induction of spirobrassinin production at 0.5 mM; assay type: functional, organism-based; procedure, shortened: as §2
Brassica napus [17] = test: Stress inducing elicitor activity in Brassica napus cv. Wester assessed as increase in indolyl-3-acetonitrile levels relative to control; assay type: functional; procedure, shortened: as §2
Brassica juncea [18] = test: Stress inducing elicitor activity in Brassica juncea cv. Cutlass assessed as increase in indolyl-3-acetonitrile levels relative to control; assay type: functional; procedure, shortened: as §2
Brassica napus [19] = test: Stress inducing elicitor activity in Brassica napus cv. Wester assessed as increase in 1-methoxyindolyl-3-acetonitrile levels relative to control; assay type: functional; procedure, shortened: as §2
Brassica juncea [20] = test: Stress inducing elicitor activity in Brassica juncea cv. Cutlass assessed as increase in 1-methoxyindolyl-3-acetonitrile levels relative to control; assay type: functional; procedure, shortened: as §2
Brassica juncea [21] = test: Stress inducing elicitor activity in Brassica juncea cv. Cutlass as induction of spirobrassinin production at 1 mM; assay type: functional, organism-based; procedure, shortened: as §1

CC(C)=CCOc1ccc(C[C@@H]2NC(=O)[C@H](CO)NC2=O)cc1
Activity (Brassica juncea [1]): inactive | Activity (Brassica napus [2]): inactive

CC(=O)O[C@H]1[C@]2(O)C[C@]34S[C@](CO)(C(=O)N3[C@@H]2C[C@]12O[C@H](C)C(C)(C)C2=O)N(C)C4=O
Activity (Brassica juncea [3]): Active | Activity (Brassica napus [4]): Active | Activity (Brassica juncea [5]): inactive | Activity (Brassica napus [6]): inactive

C/C=C1/NC(=O)[C@H](C(C)C)NC(=O)[C@@H](CC(C)C)NC(=O)[C@H](CC(C)C)OC(=O)[C@H](Cc2ccccc2)OC1=O
Activity (Brassica juncea [1]): inactive | Activity (Brassica napus [2]): inactive

CC(=O)O[C@H]1[C@]2(O)C[C@]34SS[C@](CO)(C(=O)N3[C@@H]2C[C@]12O[C@H](C)C(C)(C)C2=O)N(C)C4=O [SIRODESMIN PL]
Activity (Brassica juncea [7]): Active | Activity (Brassica juncea [8]): Active | Activity (Brassica juncea [9]): Active | Activity (Brassica juncea [10]): Active | Activity (Brassica napus [11]): Active | Activity (Brassica juncea [12]): Active | Activity (Brassica juncea [13]): Active | Activity (Brassica juncea [14]): Active | Activity (Brassica juncea [15]): Active | Activity (Brassica napus [16]): Active | fold change (FC) (Brassica napus [17]): 8 | fold change (FC) (Brassica juncea [18]): 8 | fold change (FC) (Brassica napus [19]): 8 | fold change (FC) (Brassica juncea [20]): 8 | Activity (Brassica juncea [3]): Active | Activity (Brassica napus [4]): Active

CC(=O)O[C@H]1[C@]2(O)C[C@]34SSS[C@](CO)(C(=O)N3[C@@H]2C[C@]12O[C@H](C)C(C)(C)C2=O)N(C)C4=O
Activity (Brassica juncea [5]): inactive | Activity (Brassica napus [6]): inactive

CC(=O)O[C@H]1[C@]2(O)C[C@]34SSSS[C@](CO)(C(=O)N3[C@@H]2C[C@]12O[C@H](C)C(C)(C)C2=O)N(C)C4=O
Activity (Brassica juncea [5]): inactive | Activity (Brassica napus [6]): inactive

C[C@H]1O[C@]2(C[C@H]3N4C(=O)[C@@]5(CO)SS[C@]4(C[C@@]3(O)[C@@H]2O)C(=O)N5C)C(=O)C1(C)C [DEACETYLSIRODESMIN PL]
Activity (Brassica napus [11]): Active | fold change (FC) (Brassica napus [17]): 8 | Activity (Brassica juncea [21]): Active | fold change (FC) (Brassica juncea [18]): 8 | fold change (FC) (Brassica napus [19]): 8 | fold change (FC) (Brassica juncea [20]): 8 | Activity (Brassica juncea [3]): Active | Activity (Brassica napus [4]): Active
